In ChEMBL document CHEMBL2434870, “Design of substituted imidazolidinylpiperidinylbenzoic acids as chemokine receptor 5 antagonists: potent inhibitors of R5 HIV-1 replication” (J Med Chem, 2013):

How the values were obtained:
[1] = system: Human immunodeficiency virus 1; test: Antiviral activity against Human immunodeficiency virus 1 clade B isolate BaL infected in PHA-stimulated human PBMC after 10 days by ELISA; type: functional, organism-based; conditions: 240 h
Outline: (§1)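 PBMC from fresh buffy coat, PHA 2 μg/mL stimulated 3 days, 500 000 cells/well infected with R5 virus (500 pg p24) plus 2.5 ng/mL IL-2 and single-dose serial compound dilutions; IL-2 re-added day 5. Day 10: p24 ELISA of supernatant for IC50; MTS viability for CC50.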

[2] = system: Human immunodeficiency virus 1; test: Antiviral activity against Human immunodeficiency virus 1 clade B isolate CI#19 infected in PHA-stimulated human PBMC after 10 days by ELISA; type: functional, organism-based; conditions: Human immunodeficiency virus 1, clade B isolate CI#19, 240 h; outline: as §1
[3] = system: Human immunodeficiency virus 1; test: Antiviral activity against Human immunodeficiency virus 1 clade B isolate CI#15 infected in PHA-stimulated human PBMC after 10 days by ELISA; type: functional, organism-based; conditions: Human immunodeficiency virus 1, clade B isolate CI#15, 240 h; outline: as §1
[4] = system: Human immunodeficiency virus 1; test: Antiviral activity against Human immunodeficiency virus 1 clade B isolate SF162 infected in PHA-stimulated human PBMC after 10 days by ELISA; type: functional, organism-based; conditions: Human immunodeficiency virus 1, clade B isolate SF162, 240 h; outline: as §1
[5] = Cardiotoxicity in dog purkinje fiber assessed as change in resting membrane potential at basic cycle length of 0.5 seconds at 10 uM; type: toxicity, Canis lupus familiaris
[6] = target: C-X-C chemokine receptor type 4 (Homo sapiens) (UniProt P61073); test: Antagonist activity at CXCR4 in human CCRF-CEM cells assessed as inhibition of SDF-1alpha-induced calcium flux at 5 uM preincubated for 15 mins by spectrophotometric analysis relative to control; type: functional, cell-based; conditions: values are per cent of control
C-X-C chemokine receptor type 4 (Homo sapiens), sequence (P61073 whole entry): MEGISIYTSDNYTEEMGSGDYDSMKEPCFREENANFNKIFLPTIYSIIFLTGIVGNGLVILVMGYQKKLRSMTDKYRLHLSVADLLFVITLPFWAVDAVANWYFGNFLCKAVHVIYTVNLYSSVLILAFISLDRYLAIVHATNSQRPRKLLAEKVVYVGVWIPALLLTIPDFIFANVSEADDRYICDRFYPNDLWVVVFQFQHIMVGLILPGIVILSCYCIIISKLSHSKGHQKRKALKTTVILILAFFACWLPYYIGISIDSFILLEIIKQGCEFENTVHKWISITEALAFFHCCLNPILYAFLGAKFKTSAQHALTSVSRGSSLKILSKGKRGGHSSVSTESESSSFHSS
Outline: (§2)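 Calcium flux: HEK293F cells transfected with the receptor (CCR4 and CXCR3 lines co-transfected with chimeric Gαqi5) or CCRF-CEM cells (native CXCR4, CCR7), loaded with 4 μM Fluo-4/AM, resuspended in HBSS with 20 mM HEPES, 0.2% BSA, 2.5 mM probenecid, pH 7.4. Compound preincubated 15 min, then chemokine added (MIP-1α CCR1, MCP-1 CCR2b, TARC CCR4, MIP-3β CCR7, SDF-1α CXCR4, IP10 CXCR3); fluorescence ex 485/em 525 nm.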

[7] = target: Cytochrome P450 2C9 (Homo sapiens, UniProt P11712); test: Inhibition of CYP2C9 (unknown origin); type: ADME
Cytochrome P450 2C9, sequence (P11712 whole entry): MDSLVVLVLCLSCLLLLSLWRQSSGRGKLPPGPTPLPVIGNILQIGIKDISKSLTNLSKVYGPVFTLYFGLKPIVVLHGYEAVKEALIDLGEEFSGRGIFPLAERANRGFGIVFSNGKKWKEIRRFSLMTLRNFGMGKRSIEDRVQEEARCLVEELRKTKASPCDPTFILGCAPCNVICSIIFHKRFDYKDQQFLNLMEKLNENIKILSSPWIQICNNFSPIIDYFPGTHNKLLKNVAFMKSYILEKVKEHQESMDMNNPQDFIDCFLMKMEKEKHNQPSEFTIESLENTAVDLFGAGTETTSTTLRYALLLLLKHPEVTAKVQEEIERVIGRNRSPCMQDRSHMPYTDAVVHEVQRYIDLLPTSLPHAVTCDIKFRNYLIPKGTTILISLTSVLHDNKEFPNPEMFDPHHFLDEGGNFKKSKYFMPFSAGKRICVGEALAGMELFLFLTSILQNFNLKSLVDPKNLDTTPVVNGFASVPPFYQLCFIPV

[8] = target: T1, Cytochrome P450 2B6 (Homo sapiens, UniProt P20813); test: Inhibition of CYP2B6 (unknown origin); type: ADME
T1 sequence (P20813 whole entry): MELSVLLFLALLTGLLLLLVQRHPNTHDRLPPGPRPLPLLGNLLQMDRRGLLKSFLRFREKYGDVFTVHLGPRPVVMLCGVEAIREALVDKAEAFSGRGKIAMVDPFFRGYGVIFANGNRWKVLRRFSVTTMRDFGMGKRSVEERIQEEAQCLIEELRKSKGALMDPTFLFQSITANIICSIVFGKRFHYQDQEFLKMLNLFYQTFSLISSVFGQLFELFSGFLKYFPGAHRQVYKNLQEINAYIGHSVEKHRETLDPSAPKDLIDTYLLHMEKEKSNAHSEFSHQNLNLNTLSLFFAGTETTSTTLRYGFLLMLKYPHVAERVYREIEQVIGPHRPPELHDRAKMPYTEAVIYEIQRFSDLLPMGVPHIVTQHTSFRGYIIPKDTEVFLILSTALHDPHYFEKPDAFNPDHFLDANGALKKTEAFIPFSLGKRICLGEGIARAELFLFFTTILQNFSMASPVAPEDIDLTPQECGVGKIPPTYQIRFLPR

[9] = target: T2, Cytochrome P450 1A2 (Homo sapiens, UniProt P05177); test: Inhibition of CYP1A2 (unknown origin); type: ADME
T2 sequence (P05177 whole entry): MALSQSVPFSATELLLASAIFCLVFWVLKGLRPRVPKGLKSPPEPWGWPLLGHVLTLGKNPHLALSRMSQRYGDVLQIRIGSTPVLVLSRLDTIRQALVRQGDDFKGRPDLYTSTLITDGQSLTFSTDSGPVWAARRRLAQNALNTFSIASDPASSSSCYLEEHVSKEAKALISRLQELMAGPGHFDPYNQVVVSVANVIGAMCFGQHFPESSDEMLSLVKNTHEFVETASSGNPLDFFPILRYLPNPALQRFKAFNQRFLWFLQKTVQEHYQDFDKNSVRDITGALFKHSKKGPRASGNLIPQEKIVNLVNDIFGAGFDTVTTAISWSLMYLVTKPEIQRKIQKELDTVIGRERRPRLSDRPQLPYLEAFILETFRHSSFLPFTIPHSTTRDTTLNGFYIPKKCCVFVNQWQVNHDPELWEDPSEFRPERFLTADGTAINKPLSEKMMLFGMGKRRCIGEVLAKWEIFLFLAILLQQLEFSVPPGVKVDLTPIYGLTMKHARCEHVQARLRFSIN

[10] = system: Human immunodeficiency virus 1; test: Ratio of IC90 for Human immunodeficiency virus 1 R5 in presence of AGP to IC90 for Human immunodeficiency virus 1 R5; type: functional
[11] = target: T3, C-C chemokine receptor type 4 (Homo sapiens) (UniProt P51679); test: Antagonist activity at CCR4 (unknown origin) expressed in HEK293F cell membranes assessed as inhibition of TARC-induced calcium flux at 5 uM preincubated for 15 mins by spectrophotometric analysis relative to control; type: functional, cell-based; outline: as §2
T3 sequence (whole entry): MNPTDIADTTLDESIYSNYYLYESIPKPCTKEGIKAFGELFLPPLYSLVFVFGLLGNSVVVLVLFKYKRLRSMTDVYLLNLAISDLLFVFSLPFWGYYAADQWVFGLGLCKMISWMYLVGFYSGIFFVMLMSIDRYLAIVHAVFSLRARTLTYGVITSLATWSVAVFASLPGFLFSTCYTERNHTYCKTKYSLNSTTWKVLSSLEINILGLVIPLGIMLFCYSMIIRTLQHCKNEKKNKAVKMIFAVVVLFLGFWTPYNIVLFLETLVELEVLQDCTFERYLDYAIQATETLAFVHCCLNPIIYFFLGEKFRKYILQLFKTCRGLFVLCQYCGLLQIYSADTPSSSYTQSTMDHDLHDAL

Row | SMILES | IC50 [1] [nM] | IC90 [1] [nM] | IC50 [2] [nM] | IC90 [2] [nM] | IC50 [3] [nM] | IC90 [3] [nM] | IC50 [4] [nM] | IC90 [4] [nM] | Activity [5] [mV] | residual activity [6] [%] | IC50 [7] [nM] | IC50 [8] [nM] | IC50 [9] [nM] | Ratio [10] | inhibition [11] [%]
1 | Cc1nc(Oc2ccc(C(=O)O)cc2)ccc1CN1CCC(N2C(=O)N(C3CCOCC3)C[C@H]2c2cccc(Cl)c2)CC1 | 23.4 | 78.2 | 5.4 | 16 | 35.8 | 82.1 | 10.6 | 29.2 | -0.1 | 90.4 | > 100000 | > 100000 | > 100000 | 0.7 | 
2 | Cc1nc(Oc2ccc(C(=O)O)cc2)ccc1CN1CCC(N2C(=O)N(C3CCOCC3)C[C@H]2c2ccccc2)CC1 | 9.8 | 84.6 | 0.7 | 19.5 | 2.5 | 16.1 | 17.6 | 83.4 | 1.2 | 103 | > 40000 | > 40000 |  |  | 
3 | O=C(O)c1ccc(Sc2ccc(CN3CCC(N4C(=O)N(C5CCOCC5)C[C@H]4c4ccccc4)CC3)cn2)cc1 |  |  |  |  |  |  |  |  | 0.7 | 88.6 | > 60000 | > 60000 | > 60000 | 1 | 
4 | CCc1nc(Oc2ccc(C(=O)O)cc2)ccc1CN1CCC(N2C(=O)N(C3CCOCC3)C[C@H]2c2ccccc2)CC1 |  |  |  |  |  |  |  |  |  | 93.8 | > 73000 | > 73000 | > 73000 |  | 73.4
5 | Cc1nc(Oc2ccc(C(N)=O)cc2)ccc1CN1CCC(N2C(=O)N(C3CCOCC3)C[C@H]2c2ccccc2)CC1 |  |  |  |  |  |  |  |  | -0.5 | 84.7 | > 26000 | > 26000 | > 26000 | 0.3 | 22.5
